We go through 10 compounds from ChEMBL document CHEMBL4043075, “Development of Fluorinated Analogues of Perhexiline with Improved Pharmacokinetic Properties and Retained Efficacy” (J Med Chem, 2017).

Active and inactive are the calls of the source. The rule behind the calls is not given here. Where only a bound is given, the exact number is not on record here.

For data set [1], the target named is T1, Carnitine O-palmitoyltransferase 1, muscle isoform (Rattus norvegicus, UniProt Q63704).
T1 sequence (Q63704 whole entry): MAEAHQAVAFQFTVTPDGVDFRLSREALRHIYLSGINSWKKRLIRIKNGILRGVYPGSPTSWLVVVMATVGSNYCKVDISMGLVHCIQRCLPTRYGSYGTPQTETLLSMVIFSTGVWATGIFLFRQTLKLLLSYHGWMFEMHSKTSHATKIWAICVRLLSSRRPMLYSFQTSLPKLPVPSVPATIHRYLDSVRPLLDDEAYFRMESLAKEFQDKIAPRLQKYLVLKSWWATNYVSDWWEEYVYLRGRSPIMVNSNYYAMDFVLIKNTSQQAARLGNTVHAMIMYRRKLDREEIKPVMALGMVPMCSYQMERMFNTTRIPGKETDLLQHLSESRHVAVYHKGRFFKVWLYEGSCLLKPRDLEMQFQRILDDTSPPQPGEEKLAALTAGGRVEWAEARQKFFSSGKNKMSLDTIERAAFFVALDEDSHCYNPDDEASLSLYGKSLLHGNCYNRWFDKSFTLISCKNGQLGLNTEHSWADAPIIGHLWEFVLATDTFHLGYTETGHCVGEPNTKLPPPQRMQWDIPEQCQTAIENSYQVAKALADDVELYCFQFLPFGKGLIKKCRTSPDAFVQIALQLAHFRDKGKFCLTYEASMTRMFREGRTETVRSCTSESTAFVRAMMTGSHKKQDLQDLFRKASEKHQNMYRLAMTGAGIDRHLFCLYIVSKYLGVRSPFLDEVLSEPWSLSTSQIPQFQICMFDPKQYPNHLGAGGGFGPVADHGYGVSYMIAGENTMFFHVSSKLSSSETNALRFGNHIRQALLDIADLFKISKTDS
The data set is described as follows: Inhibition of Wistar rat heart mitochondrial CPT-1 assessed as reduction in conversion of palmitoyl CoA and L-carnitine into palmitoylcarnitine preincubated for 3 mins followed by L-carnitine and palmitoyl CoA addition measured for 3.5 mins by spectrophotometric analysis.

A short description of data set [2]: Stability of the compound in pH 7.4 PBS buffer at 37 degC after 1 hr. The note with it: pH 7.4, 1 h. It is filed as physicochemical. The method, boiled down:
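Compound incubated 1 h in pH 7.4 PBS at 37 °C, then checked for decomposition.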

Data set [3] in a line: Half life in Sprague-Dawley rat liver microsomes at 3 uM up to 45 mins in presence of NADPH by LC-MS/MS analysis. It is filed as ADME, microsome. On the technique in general: Liver microsomes are a subcellular fraction often used to study metabolism.
For data set [4], the target named is CYP2D6 (Homo sapiens, UniProt P10635). Kind of data set: Drug metabolism assessed as human CYP2D6-mediated compound degradation by measuring half life at 5 uM up to 45 mins in presence of NADPH by LC-MS/MS analysis. Type of data set: ADME.
Sequence of CYP2D6 (P10635 whole entry): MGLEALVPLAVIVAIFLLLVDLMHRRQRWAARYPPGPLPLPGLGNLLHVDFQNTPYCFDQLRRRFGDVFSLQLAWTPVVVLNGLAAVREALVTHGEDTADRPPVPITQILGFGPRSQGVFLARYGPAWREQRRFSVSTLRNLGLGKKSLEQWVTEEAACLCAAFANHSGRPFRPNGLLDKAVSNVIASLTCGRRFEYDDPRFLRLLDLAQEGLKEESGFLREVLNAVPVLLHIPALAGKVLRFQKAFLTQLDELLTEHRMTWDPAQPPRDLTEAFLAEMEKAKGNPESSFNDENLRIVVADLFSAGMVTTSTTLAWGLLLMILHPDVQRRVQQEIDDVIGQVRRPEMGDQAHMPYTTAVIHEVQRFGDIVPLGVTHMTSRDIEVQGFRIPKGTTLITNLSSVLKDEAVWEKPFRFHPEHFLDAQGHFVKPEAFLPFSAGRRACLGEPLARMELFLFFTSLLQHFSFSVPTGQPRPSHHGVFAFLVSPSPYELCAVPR
The nature of data set [5]: Half life in human liver microsomes at 3 uM up to 45 mins in presence of NADPH by LC-MS/MS analysis. Type of data set: ADME, microsome.
In data set [6] the test system is Heart. The data set is described as follows: Cardioprotective activity against Langendorff perfused C57BL/6 mouse heart assessed as lusitropic effect at 2 uM measured for 40 mins reperfusion period in presence of high fat. It is filed as functional, tissue-based. The method, boiled down: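 Isolated C57BL/6 hearts (25-30 g) retrogradely perfused at constant 80 mmHg, 37 °C, 95% O2/5% CO2, with modified Krebs containing 1.2 mM sodium palmitate conjugated to 3% BSA. After 10 min stabilisation, 30 min perfusion with control buffer or compound at 2 or 10 µM. LVdP/dt max and min derived from LV pressure over 40 min; mean ± SEM, n = 12-19, 1-way ANOVA with Bonferroni.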

`OC1CCC(C(CC2CCCCN2)C2CCCCC2)CC1` (stereo not drawn): the half-inhibitory concentration (IC50) in data set [1] stood at 475 µM.

Turning to `C1CCC(C(CC2CCCCN2)C2CCCC2)CC1` (stereo not drawn), the Stability result in data set [2] is recorded as “Stable”. Also, the figures for the half-life at 3 µM in data set [3] and in data set [5] were 19 min and greater than 150 min, respectively. The half-inhibitory concentration (IC50) in data set [1] came to 11 µM. The half-life at 5 µM in data set [4] is 16 min.

Take `C1CCC(C(CC2CCCCN2)C2CCOCC2)CC1` (stereo not drawn): the Stability result in data set [2] is on record as “Stable”. The half-life at 3 µM in data set [3] was found to be 31 min; in data set [5], 84 min. Moreover, the IC50 in data set [1] is 715 µM. In addition, the half-life at 5 µM in data set [4] stood at 7 min.

As for `FC1CCC(C(CC2CCCCN2)C2CCCCC2)CC1` (stereo not drawn), in data set [2], the Stability entry is on record as “Unstable”. Moreover, the half-life at 3 µM turned out to be 11 min in data set [3] and 65 min in data set [5]. The half-life at 5 µM in data set [4] was 16 min.

On to `C1CCC(C(CC2CCCCN2)C2CCC2)CC1` (stereo not drawn), for which the Stability result in data set [2] is reported as “Stable”. The half-life at 3 µM was 10 min in data set [3] and greater than 200 min in data set [5].

In the case of `C1CCC(C(CC2CCCCN2)C2CCCCC2)CC1` (racemic), the result in data set [6] was Active.

With `C1CCC(C(CC2CCCCN2)C2CC2)CC1` (stereo not drawn), in data set [2], the Stability entry is listed as “Stable”. For the same compound, the half-life at 3 µM is 3 min in data set [3] and 124 min in data set [5].

As for `C1CCC(CC(C2CCCC2)C2CCC2)NC1` (stereo not drawn), the Stability result in data set [2] was “Stable”. In addition, the half-life at 3 µM in data set [3] stood at 7 min; in data set [5] it was 51 min.

With `Fc1ccc(C(CC2CCCCN2)C2CCCCC2)cc1` (stereo not drawn), in data set [2], the Stability result was “Stable”. Besides, the half-life at 3 µM in data set [3] is 7 min; in data set [5], 79 min.

With `FC1(F)CCC(C(CC2CCCCN2)C2CCC(F)(F)CC2)CC1` (stereo not drawn), the Stability result in data set [2] was “Stable”. For the same compound, the figures for the half-life at 3 µM in data set [3] and in data set [5] were greater than 1500 min and greater than 4000 min, respectively. For the same compound, the half-inhibitory concentration (IC50) in data set [1] was 88 µM. Further, the half-life at 5 µM in data set [4] is greater than 150 min.

Usually IC50 stands for the concentration that inhibits the measured activity by half. A word on the half-life: it is how long it takes for the measured level to halve.
